According to ChEMBL document CHEMBL1142960, “Synthesis and structure-activity relationships for 2,4-dinitrobenzamide-5-mustards as prodrugs for the Escherichia coli nfsB nitroreductase in gene therapy” (J Med Chem, 2007):
≈ marks a conversion by molar mass, not a printed value.

Assays:
[1] = Partition coefficient at pH 7.4 by shake-flask method; assay type: physicochemical; conditions: octanol/water
How it was run: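 Octanol-water partition coefficient by shake-flask at pH 7.4, reported with SEM.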

V79 [2] = test: Antiproliferative activity against chinese hamster wild-type V79 NTR-ve cells after 18 hrs; assay type: functional, cell-based; conditions: Cricetulus griseus, V79, 18 h
V79 [3] = test: Antiproliferative activity against chinese hamster V79 NTRpuro cells after 18 hrs; assay type: functional, cell-based; conditions: Cricetulus griseus, V79, 18 h
V79 [4] = test: Selectivity ratio of IC50 for V79 NTR-ve cells to IC50 for V79 NTRpuro cells; assay type: functional, Cricetulus griseus
EMT6 [5] = test: Antiproliferative activity against mouse wild type EMT6 NTR-ve cells after 18 hrs; assay type: functional, cell-based; conditions: EMT6, 18 h
EMT6 [6] = test: Antiproliferative activity against mouse EMT6 NTRpuro cells after 18 hrs; assay type: functional, cell-based; conditions: EMT6, 18 h
EMT6 [7] = test: Selectivity ratio of IC50 for EMT6 NTR-ve cells to IC50 forEMT6 NTRpuro cells; assay type: functional, Mus musculus
WiDr [8] = test: Antiproliferative activity against human wild type WiDr NTR-ve cells after 18 hrs; assay type: functional, cell-based
WiDr [9] = test: Antiproliferative activity against human WiDr NTRneo cells after 18 hrs; assay type: functional, cell-based
WiDr [10] = test: Selectivity ratio of IC50 for WiDr NTR-ve cells to IC50 for WiDr NTRneo cells; assay type: functional, Homo sapiens
[11] = Antiproliferative activity against human wild type Skov3 NTR-ve cells after 18 hrs; assay type: functional, cell-based
V79 [12] = test: Clonogenic survival of V79 NTRoua cells after 5 hrs by MCL assay; assay type: functional, Cricetulus griseus
[13] = Antiproliferative activity against human Skov3 NTRneo cells after 18 hrs; assay type: functional, cell-based; conditions: SK-OV-3, 18 h
[14] = Selectivity ratio of IC50 for Skov3 NTR-ve cells to IC50 for Skov3 NTRneo cells; assay type: functional, Homo sapiens
V79 [15] = test: Clonogenic survival of 3% V79 NTRpuro cells in co-cultures with 97% V79 NTRoua after 5 hrs by MCL assay; assay type: functional, Cricetulus griseus
How it was run: (§1)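 Multicellular layer cocultures of 3% V79-NTRpuro activators and 97% V79oua NTR-ve targets (ouabain-resistant), exposed to prodrug for 5 h. MCLs were then trypsin-dissociated and plated in ouabain or puromycin selective media for clonogenic survival. C10 (10% survival) interpolated for activators and targets; AC/TC ratio derived. Mean with SEM or range over independent experiments.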

V79 [16] = test: Clonogenic survival of 97% V79 NTRoua cells in co-cultures with 3% V79 NTRpuro cells after 5 hrs by MCL assay; assay type: functional, Cricetulus griseus; how it was run: as §1
[17] = Toxicity in ip dosed CD1 nude mouse in DMSO; assay type: organism-based; conditions: in vivo
How it was run: (§2)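 Maximum tolerated dose (MTD) determined in CD-1 nude mice after a single i.p. injection of prodrug, given in the vehicle named in each line.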

EMT6 [18] = test: Antitumor activity against mixed mouse EMT6/EMT6 NTRpuro cells injected in CD1 nude mouse assessed as cell kill at 133 umol/kg, ip in DMSO after 18 hrs; assay type: functional
[19] = Solubility in alpha MEM; assay type: physicochemical
How it was run: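 Solubility (mM) in α-MEM with 5% fetal calf serum at ambient temperature, measured by HPLC.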

[20] = Stability in alpha MEM at 37 degC after 24 hrs; assay type: physicochemical; conditions: read-out: Stability
How it was run: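 Percent parent compound remaining, by HPLC, after holding in α-MEM with 5% fetal calf serum at 37 °C for 24 h.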

V79 [21] = test: Clonogenic survival ratio of 3% V79 NTRpuro cells to 97% V79 NTRoua cells in co-culture; assay type: functional, Cricetulus griseus; how it was run: as §1
WiDr [22] = test: Antitumor activity against mixed human 10% WiDr NTRneo/ 90% WiDr tumor cells injected in CD1 nude mouse assessed as growth delay at 1330 umol/kg, ip in DMSO; assay type: functional
How it was run: (§3)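 WiDr-NTRneo tumours (100% NTR+ve, or 1:9 NTR+ve:NTR-ve mixtures) in CD-1 nude mice, given a single i.p. dose at MTD. Read-out is median growth delay to 15 mm mean diameter, plus tumours not palpable 100 days after treatment. Aziridine given at 200 µmol/kg as positive control in every experiment.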

WiDr [23] = test: Antitumor activity against human 100% WiDr NTRneo tumor cells injected in CD1 nude mouse assessed as growth delay at 1330 umol/kg, ip in DMSO; assay type: functional; how it was run: as §3
[24] = Toxicity in ip dosed CD1 nude mouse in DMSO/PEG; assay type: organism-based; conditions: in vivo; how it was run: as §2
EMT6 [25] = test: Antitumor activity against mixed mouse EMT6/EMT6 NTRpuro cells injected in CD1 nude mouse assessed as cell kill at 562 umol/kg, ip in DMSO/PEG after 18 hrs; assay type: functional
WiDr [26] = test: Antitumor activity against mixed human 10% WiDr NTRneo/ 90% WiDr tumor cells injected in CD1 nude mouse assessed as growth delay at 1780 umol/kg, ip in DMSO; assay type: functional; how it was run: as §3
WiDr [27] = test: Antitumor activity against human 100% WiDr NTRneo tumor cells injected in CD1 nude mouse assessed as growth delay at 562 umol/kg, ip in DMSO/PEG; assay type: functional; how it was run: as §3
[28] = Toxicity in ip dosed CD1 nude mouse in DMA/PEG; assay type: organism-based; conditions: in vivo; how it was run: as §2
EMT6 [29] = test: Antitumor activity against mixed mouse EMT6/EMT6 NTRpuro cells injected in CD1 nude mouse assessed as cell kill at 200 umol/kg, ip in DMA/PEG after 18 hrs; assay type: functional
WiDr [30] = test: Antitumor activity against human 100% WiDr NTRneo tumor cells injected in CD1 nude mouse assessed as growth delay at 200 umol/kg, ip in DMA/PEG; assay type: functional; how it was run: as §3
WiDr [31] = test: Antitumor activity against mixed human 10% WiDr NTRneo/ 90% WiDr tumor cells injected in CD1 nude mouse assessed as growth delay at 200 umol/kg, ip in DMA/PEG; assay type: functional; how it was run: as §3

Compound | logD [1] | IC50 (V79 [2]) [µM] | IC50 (V79 [3]) [µM] | Ratio IC50 (V79 [4]) | IC50 (EMT6 [5]) [µM] | IC50 (EMT6 [6]) [µM] | Ratio IC50 (EMT6 [7]) | IC50 (WiDr [8]) [µM] | IC50 (WiDr [9]) [µM] | Ratio IC50 (WiDr [10]) | IC50 [11] [µM] | Activity (V79 [12]) [µM] | IC50 [13] [µM] | Ratio IC50 [14] | Activity (V79 [15]) [µM] | Activity (V79 [16]) [µM] | MTD [17] [µmol/kg] | solubility [19] [µM] | remaining at 24 h [20] [%] | also measured
O=C(NO)c1cc(N(CCCl)CCCl)c([N+](=O)[O-])cc1[N+](=O)[O-] | 1.22 | 51 | 1.36 | 42 | 96 | 0.88 | 110 | 111 | 2.01 | 55 | 200 | >1400 | 1.57 | 124 | 43 | >300 | 133 | 1400 (≈ 514 µg/mL) | 91 | LCK (EMT6 [18]): 0.38
CS(=O)(=O)OCCN(CCI)c1cc(C(N)=O)c([N+](=O)[O-])cc1[N+](=O)[O-] | 0.74 | 101 | 0.29 | 311 | 79 | 0.17 | 529 | 70 | 0.41 | 172 | 97 | >200 | 0.31 | 328 | 4.2 | 12 | 1330 | 200 (≈ 100 µg/mL) | 72 | Ratio (V79 [21]): 0.35; Activity (WiDr [22]): 15 days; Activity (WiDr [23]): >82 days
O=C(NCCCO)c1cc(N(CCBr)CCBr)c([N+](=O)[O-])cc1[N+](=O)[O-] | 1.81 | 37 | 0.28 | 135 | 66 | 0.05 | 1670 | 56 | 0.25 | 224 | 72 | 100 | 0.23 | 309 | 3 | 7 | 1780 | 170 (≈ 84.7 µg/mL) | 83 | MTD [24]: 562 µmol/kg; LCK (EMT6 [25]): >3.44; Activity (WiDr [26]): 7 days; Activity (WiDr [27]): >83 days
NC(=O)c1cc(N(CCOS(N)(=O)=O)CCOS(N)(=O)=O)c([N+](=O)[O-])cc1[N+](=O)[O-] | -0.95 | 650 | 0.87 | 788 | 770 | 1.6 | 491 | 437 | 1.9 | 227 | 868 | >1800 | 3.9 | 265 | 9.5 | 800 |  | 1800 (≈ 850 µg/mL) | 95 | 
O=C(NCCO)c1cc(N(CCI)CCI)c([N+](=O)[O-])cc1[N+](=O)[O-] |  |  |  |  |  |  |  | 28 | 0.882 | 31.7 |  | 122 |  |  | 5.5 | 10 |  | 400 (≈ 231 µg/mL) | 23 | 
CS(=O)(=O)OCCN(CCBr)c1cc(C(=O)NCCO)c([N+](=O)[O-])cc1[N+](=O)[O-] | 0.46 | 633 | 1 | 620 | 219 | 0.2 | 1330 | 194 | 0.78 | 250 | 286 |  | 0.61 | 467 |  |  |  | 1700 (≈ 849 µg/mL) | 70 | 
NC(=O)c1cc(N(CCI)CCI)c([N+](=O)[O-])cc1[N+](=O)[O-] | 2.41 | 11 | 0.2 | 54 | 25 | 0.08 | 332 | 15 | 0.3 | 50 | 30 | >20 | 0.43 | 71 | 1.65 | 2 |  | 40 (≈ 21.4 µg/mL) | 69 | MTD [28]: 200 µmol/kg; LCK (EMT6 [29]): 1.48; Activity (WiDr [30]): 8 days
NC(=O)c1cc(N(CCCl)CCCl)c([N+](=O)[O-])cc1[N+](=O)[O-] | 1.52 | 490 | 17 | 42 | 442 | 1.85 | 261 | 703 | 9.5 | 93 | 803 | >1000 | 9.5 | 98 | 98 | 120 |  | 750 (≈ 263 µg/mL) | 99 | MTD [28]: 200 µmol/kg; LCK (EMT6 [29]): 2.29; Activity (WiDr [31]): 11 days; Activity (WiDr [30]): 29 days
CS(=O)(=O)c1cc([N+](=O)[O-])c(C(N)=O)cc1N(CCCl)CCCl |  | 767 | 9.5 | 73 | 388 | 3.9 | 101 | 350 | 26 | 15 | 980 | >1000 | 15 | 65 | 160 | >300 |  | 330 (≈ 127 µg/mL) |  | 
CS(=O)(=O)OCCN(CCBr)c1cc(C(=O)NCC(O)CO)c([N+](=O)[O-])cc1[N+](=O)[O-] (stereo unspecified) | -0.05 | 733 | 1 | 1660 | 712 | 1.6 | 527 | 804 | 3 | 272 | 1110 | >1300 | 1.7 | 640 | 70 | >1300 | 1330 | 1300 (≈ 688 µg/mL) | 63 | Ratio (V79 [21]): <0.05; Activity (WiDr [22]): 9 days; Activity (WiDr [23]): 55 days
O=C(NCCO)c1cc(N(CCBr)CCBr)c([N+](=O)[O-])cc1[N+](=O)[O-] | 1.69 | 80 | 0.43 | 203 | 70 | 0.08 | 871 | 61 | 0.34 | 182 | 81 | 150 | 0.3 | 270 | 5.2 | 17 |  | 320 (≈ 155 µg/mL) | 76 | 
NC(=O)c1cc(N2CC2)c([N+](=O)[O-])cc1[N+](=O)[O-] [TRETAZICAR] | 0.14 | 374 | 0.26 | 2090 | 83 | 0.098 | 947 | 54.5 | 1.14 | 51.1 | 174 | 1400 | 0.64 | 317 | 23 | 173 |  |  |  | MTD [28]: 200 µmol/kg; LCK (EMT6 [29]): 3.16; Ratio (V79 [21]): 0.14; Activity (WiDr [31]): 14 days; Activity (WiDr [30]): >88 days
